Experimental data from ChEMBL document CHEMBL4715736, “Identification of anticancer agents based on the thieno[2,3-b]pyridine and 1H-pyrazole molecular scaffolds” (2016).

Key:
Assay type in all cases: functional
Conditions in all cases: read-out: Activity
[1] = system: HCT-116; assay: Growth inhibition of human HCT-116 cells assessed as cell growth at 10 uM incubated for 48 hrs by sulforhodamine B assay relative to control
Method in brief: (§1)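 Submitted to the NCI Developmental Therapeutics Program for the NCI60 human tumour cell line panel. First screen at a single 10 µM concentration. Read-out is growth relative to untreated control cells set at 100%.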

[2] = system: DU-145; assay: Growth inhibition of human DU-145 cells assessed as cell growth at 10 uM incubated for 48 hrs by sulforhodamine B assay relative to control
Method in brief: (§2)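 NCI Developmental Therapeutics Program NCI60 panel. Compounds that were active in the 10 µM one-dose screen went on to dose–response testing. Growth at each concentration is expressed relative to untreated control (100%). GI50 (concentration giving 50% of maximal inhibition of proliferation) and TGI (concentration giving total growth inhibition) were derived from the curves.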

[3] = system: COLO 205; assay: Growth inhibition of human COLO 205 cells assessed as cell growth at 10 uM incubated for 48 hrs by sulforhodamine B assay relative to control; method in brief: as §2
[4] = system: KM12; assay: Growth inhibition of human KM12 cells assessed as cell growth at 10 uM incubated for 48 hrs by sulforhodamine B assay relative to control; method in brief: as §1
[5] = system: SK-MEL-5; assay: Growth inhibition of human SK-MEL-5 cells assessed as cell growth at 10 uM incubated for 48 hrs by sulforhodamine B assay relative to control
Method in brief: (§3)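 Run by the NCI Developmental Therapeutics Program as part of its 60-line human tumour panel. Each compound tested at a single 10 µM dose. Growth expressed as % relative to untreated control cells (100%).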

[6] = system: HCC 2998; assay: Growth inhibition of human HCC 2998 cells assessed as cell growth at 10 uM incubated for 48 hrs by sulforhodamine B assay relative to control; method in brief: as §2
[7] = system: ACHN; assay: Growth inhibition of human ACHN cells assessed as cell growth at 10 uM incubated for 48 hrs by sulforhodamine B assay relative to control
Method in brief: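 NCI Developmental Therapeutics Program NCI60 human tumour cell line panel, one-dose primary screen with every compound at 10 µM. Growth is expressed as % of untreated control cells (100%).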

[8] = system: OVCAR-5; assay: Growth inhibition of human OVCAR-5 cells assessed as cell growth at 10 uM incubated for 48 hrs by sulforhodamine B assay relative to control; method in brief: as §3
[9] = system: SF-539; assay: Growth inhibition of human SF-539 cells assessed as cell growth at 10 uM incubated for 48 hrs by sulforhodamine B assay relative to control; method in brief: as §3
[10] = system: MDA-MB-468; assay: Growth inhibition of human MDA-MB-468 cells assessed as cell growth at 10 uM incubated for 48 hrs by sulforhodamine B assay relative to control; method in brief: as §1
[11] = system: M14; assay: Growth inhibition of human M14 cells assessed as cell growth at 10 uM incubated for 48 hrs by sulforhodamine B assay relative to control; method in brief: as §1
[12] = system: IGROV-1; assay: Growth inhibition of human IGROV-1 cells assessed as cell growth at 10 uM incubated for 48 hrs by sulforhodamine B assay relative to control; method in brief: as §1
[13] = system: LOX IMVI; assay: Growth inhibition of human LOX IMVI cells assessed as cell growth at 10 uM incubated for 48 hrs by sulforhodamine B assay relative to control; method in brief: as §1
[14] = system: NCI-H322M; assay: Growth inhibition of human NCI-H322M cells assessed as cell growth at 10 uM incubated for 48 hrs by sulforhodamine B assay relative to control; method in brief: as §1
[15] = system: HOP-92; assay: Growth inhibition of human HOP-92 cells assessed as cell growth at 10 uM incubated for 48 hrs by sulforhodamine B assay relative to control; method in brief: as §1
[16] = system: A549; assay: Growth inhibition of human A549/ATCC cells assessed as cell growth at 10 uM incubated for 48 hrs by sulforhodamine B assay relative to control; method in brief: as §2
[17] = system: Malme-3M; assay: Growth inhibition of human Malme-3M cells assessed as cell growth at 10 uM incubated for 48 hrs by sulforhodamine B assay relative to control; method in brief: as §1
[18] = system: UACC-257; assay: Growth inhibition of human UACC-257 cells assessed as cell growth at 10 uM incubated for 48 hrs by sulforhodamine B assay relative to control; method in brief: as §3
[19] = system: OVCAR-4; assay: Growth inhibition of human OVCAR-4 cells assessed as cell growth at 10 uM incubated for 48 hrs by sulforhodamine B assay relative to control; method in brief: as §3
[20] = system: T47D; assay: Growth inhibition of human T47D cells assessed as cell growth at 10 uM incubated for 48 hrs by sulforhodamine B assay relative to control; method in brief: as §3
[21] = system: SF-295; assay: Growth inhibition of human SF-295 cells assessed as cell growth at 10 uM incubated for 48 hrs by sulforhodamine B assay relative to control; method in brief: as §3
[22] = system: CCRF-CEM; assay: Growth inhibition of human CCRF-CEM cells assessed as cell growth at 10 uM incubated for 48 hrs by sulforhodamine B assay relative to control; method in brief: as §2
[23] = system: OVCAR-8; assay: Growth inhibition of human OVCAR-8 cells assessed as cell growth at 10 uM incubated for 48 hrs by sulforhodamine B assay relative to control; method in brief: as §3
[24] = system: OVCAR-3; assay: Growth inhibition of human OVCAR-3 cells assessed as cell growth at 10 uM incubated for 48 hrs by sulforhodamine B assay relative to control; method in brief: as §3
[25] = system: NCI-H460; assay: Growth inhibition of human NCI-H460 cells assessed as cell growth at 10 uM incubated for 48 hrs by sulforhodamine B assay relative to control; method in brief: as §1
[26] = system: RXF 393; assay: Growth inhibition of human RXF 393 cells assessed as cell growth at 10 uM incubated for 48 hrs by sulforhodamine B assay relative to control; method in brief: as §3
[27] = system: RPMI-8226; assay: Growth inhibition of human RPMI-8226 cells assessed as cell growth at 10 uM incubated for 48 hrs by sulforhodamine B assay relative to control; method in brief: as §3
[28] = system: MCF7; assay: Growth inhibition of human MCF7 cells assessed as cell growth at 10 uM incubated for 48 hrs by sulforhodamine B assay relative to control; method in brief: as §1
[29] = system: SNB-19; assay: Growth inhibition of human SNB-19 cells assessed as cell growth at 10 uM incubated for 48 hrs by sulforhodamine B assay relative to control; method in brief: as §3
[30] = system: SK-MEL-28; assay: Growth inhibition of human SK-MEL-28 cells assessed as cell growth at 10 uM incubated for 48 hrs by sulforhodamine B assay relative to control; method in brief: as §3
[31] = system: SN12C; assay: Growth inhibition of human SN12C cells assessed as cell growth at 10 uM incubated for 48 hrs by sulforhodamine B assay relative to control; method in brief: as §3
[32] = system: HOP-62; assay: Growth inhibition of human HOP-62 cells assessed as cell growth at 10 uM incubated for 48 hrs by sulforhodamine B assay relative to control; method in brief: as §1
[33] = system: U-251; assay: Growth inhibition of human U-251 cells assessed as cell growth at 10 uM incubated for 48 hrs by sulforhodamine B assay relative to control; method in brief: as §3
[34] = system: UACC-62; assay: Growth inhibition of human UACC-62 cells assessed as cell growth at 10 uM incubated for 48 hrs by sulforhodamine B assay relative to control; method in brief: as §3
[35] = system: NCI-H23; assay: Growth inhibition of human NCI-H23 cells assessed as cell growth at 10 uM incubated for 48 hrs by sulforhodamine B assay relative to control; method in brief: as §1

SMILES	growth at 10 µM [1]	growth at 10 µM [2]	growth at 10 µM [3]	growth at 10 µM [4]	growth at 10 µM [5]	growth at 10 µM [6]	growth at 10 µM [7]	growth at 10 µM [8]	growth at 10 µM [9]	growth at 10 µM [11]	growth at 10 µM [12]	growth at 10 µM [13]	growth at 10 µM [14]	growth at 10 µM [15]	growth at 10 µM [16]	growth at 10 µM [17]	growth at 10 µM [18]	growth at 10 µM [19]	growth at 10 µM [20]	growth at 10 µM [21]	also measured
CCc1ccccc1NC(=O)c1sc2nc3c(cc2c1N)C(=O)CCC3	24%	2.55%	-68%	21%	17%	20%	38%	22%	-17%	5%	33.3%	42.6%	46.3%	54%	21.5%	60.8%	60%	41%	22%	-3.21%	growth at 10 µM [10]: 14%; growth at 10 µM [22]: 4%; growth at 10 µM [23]: 24.3%; growth at 10 µM [24]: -12.7%; growth at 10 µM [25]: 6.42%; growth at 10 µM [26]: -4%; growth at 10 µM [27]: -1%; growth at 10 µM [28]: 8.32%; growth at 10 µM [29]: 35%; growth at 10 µM [30]: 43.7%; growth at 10 µM [31]: 40%; growth at 10 µM [32]: 35.5%; growth at 10 µM [33]: 13%
Cc1ccc(NC(=O)c2sc3nc4c(cc3c2N)C(=O)CCC4)cc1C	23%	8.18%	-63%	19.5%	16%	10%	43%	21%	-18%	-23%	23.9%	39.2%	35%	50%	19.5%	47%	54.2%	32%	24.1%	8.72%	growth at 10 µM [10]: 4%; growth at 10 µM [22]: -6%; growth at 10 µM [23]: 31%; growth at 10 µM [24]: -17%; growth at 10 µM [25]: 4%; growth at 10 µM [26]: -18%; growth at 10 µM [27]: -2%; growth at 10 µM [28]: 10.7%; growth at 10 µM [29]: 31%; growth at 10 µM [30]: 37.3%; growth at 10 µM [31]: 35%; growth at 10 µM [32]: 23.6%; growth at 10 µM [33]: 10%
Cc1cccc(NC(=O)c2sc3nc4c(cc3c2N)C(=O)CCC4)c1	20%	6%	-21%	13%	6%	25%	25%	32%	-61%	4%	-4.52%	24%	37.2%	35%	23%	14%	37%	21%	29%	7%	growth at 10 µM [22]: 24%; growth at 10 µM [23]: 37%; growth at 10 µM [24]: -22%; growth at 10 µM [25]: 5%; growth at 10 µM [26]: -10%; growth at 10 µM [34]: 14%; growth at 10 µM [27]: 22%; growth at 10 µM [28]: 16%; growth at 10 µM [29]: 29%; growth at 10 µM [30]: 34%; growth at 10 µM [31]: 35%; growth at 10 µM [32]: 8%; growth at 10 µM [33]: 6%; growth at 10 µM [35]: 28%
